Data set [1] is described as follows: Hemolytic activity against human RBC assessed as hemoglobin release after 1 hr. The data set is classed as ADME, cell-based. The note with it: Erythrocyte. The method, boiled down: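 Heparinized human blood freed of plasma by centrifugation, washed three times in 37 °C PBS, diluted to 10% hematocrit and added to compound in PBS (1–1000 μg/mL) to 1% v/v erythrocytes. PBS negative, 0.1% v/v Triton X-100 positive control.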

The next data set relates to Pseudomonas aeruginosa. Put plainly: Antimicrobial activity against Pseudomonas aeruginosa ATCC 27853. The data set is classed as functional.
Another data set concerns Escherichia coli. Put plainly: Antimicrobial activity against Escherichia coli ATCC 25922. The data set is classed as functional.
For data set [2], the system named is Staphylococcus epidermidis. Put plainly: Antimicrobial activity against methicillin-resistant Staphylococcus epidermidis ATCC 27626. Format: functional. The method, boiled down:
(§1)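 MIC screen run at a contract lab. Each compound, as its ditrifluoroacetate salt, tested in duplicate at 200, 100, 50, 35, 15, 10, 5, 2.5, 1 and 0.5 μg/mL. Molar values calculated from the salt form. Gentamicin used as positive control.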

The subject of data set [3] is Staphylococcus aureus. Put plainly: Antimicrobial activity against methicillin-resistant Staphylococcus aureus ATCC 33591. The data set is classed as functional. The method, boiled down: as §1
Data set [4] concerns Staphylococcus aureus. As to the kind of experiment: Antimicrobial activity against Staphylococcus aureus ATCC 25923. Format: functional.
Data set [5] can be described thus: Therapeutic index, ratio of EC50 for human RBC hemolytic activity to MIC for methicillin-resistant Staphylococcus aureus ATCC 33591. The settings on record: human red blood cells (RBC), read-out: TI. The method, boiled down: (§2)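 Index taken as hemolytic EC50 divided by MIC for each strain. Hemolysis: human RBCs from heparinized blood, washed with 37 °C PBS, diluted to 10% hematocrit. Cells exposed at 1% v/v final to compound in PBS at 1–1000 μg/mL for 1 h at 37 °C with agitation. Hemoglobin read by supernatant A405 against PBS and 0.1% Triton X-100 controls. MICs in duplicate at 0.5–200 μg/mL.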

Data set [6] is described as follows: Therapeutic index, ratio of EC50 for human RBC hemolytic activity to MIC for methicillin-resistant Staphylococcus epidermidis ATCC 27626. The note with it: human red blood cells (RBC), read-out: TI. The method, boiled down: as §2
Data set [7] is described as follows: Therapeutic index, ratio of EC50 for human RBC hemolytic activity to MIC for Staphylococcus aureus ATCC 25923. The note with it: human red blood cells (RBC), read-out: TI. The method, boiled down:
as §2

A short description of data set [8]: Therapeutic index, ratio of EC50 for human RBC hemolytic activity to MIC for Escherichia coli ATCC 25922. The settings on record: human red blood cells (RBC), read-out: TI. The method, boiled down: as §2
A short description of data set [9]: Therapeutic index, ratio of EC50 for human RBC hemolytic activity to MIC for Pseudomonas aeruginosa ATCC 27853. The note with it: human red blood cells (RBC), read-out: TI. The method, boiled down:
as §2

Data set [10] relates to Staphylococcus aureus. Put plainly: Antimicrobial activity against Staphylococcus aureus assessed as cell wall mesosome structure and septum of bacteria at 117 uM after 3 hrs by transmission electron microscopy. Format: functional, organism-based.
The subject of data set [11] is Staphylococcus aureus. Put plainly: Antimicrobial activity against Staphylococcus aureus assessed as cell wall mesosome structure and septum of bacteria at 234 uM after 2 hrs by transmission electron microscopy. Format: functional, organism-based.
Data set [12] can be described thus: Permeability of the compound across phospholipid vesicle based barrier model at pH 7.4. Format: ADME. The method, boiled down:
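Passive diffusion through phospholipid vesicle-based barriers (egg lipid extract, ~82% phosphatidylcholine) on filter inserts at room temperature. Donor in phosphate buffer pH 7.4, or pH 5.5 for a poorly soluble compound; acceptor always pH 7.4. Inserts moved to fresh acceptor wells; UV 230 nm at 1, 2, 3, 3.5, 4, 4.5, 5 h; barrier resistance checked afterwards.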

Values after ≈ are worked out from the molar mass of the structure shown. Active and inactive are the calls of the source. No cut-off for these calls is given here.

Take `NCCNC(=O)C(CN)(Cc1ccc2ccccc2c1)Cc1ccc2ccccc2c1.O=C(O)C(F)(F)F.O=C(O)C(F)(F)F`: the EC50 in data set [1] was 457 µM. The MIC against Pseudomonas aeruginosa was found to be 55 µM; in the data set on Escherichia coli, 24 µM; in data set [2], 3.9 µM; with Staphylococcus aureus [3], 7.8 µM; in the data set with Staphylococcus aureus [4] it was 3.9 µM. The selectivity ratio in data set [5] came out at 59; in data set [6], 117; in data set [7], 117; in [8], 19; in data set [9], 8.3. In addition, the result in the data set with Staphylococcus aureus [10] and in the data set on Staphylococcus aureus [11] was Active.
Consider `CN(C)CCN1CCN(C(=O)C(CN)(Cc2ccc3ccccc3c2)Cc2ccc3ccccc3c2)CC1.O=C(O)C(F)(F)F.O=C(O)C(F)(F)F`, for which the concentration giving a half-maximal response (EC50) in data set [1] worked out at 409 µM. The MIC was found to be 48 µM in the data set on Escherichia coli, 14 µM in data set [2], 3.4 µM against Staphylococcus aureus [3] and 20 µM in the data set on Staphylococcus aureus [4]. Further, the selectivity ratio in data set [5] stood at 120; in data set [6], 29; in [7] it was 20; in data set [8], 8.5. In addition, the permeability result in [12] was “permeable”.
Turning to `CN1CCN(C(=O)C(CN)(Cc2ccc3ccccc3c2)Cc2ccc3ccccc3c2)CC1.O=C(O)C(F)(F)F.O=C(O)C(F)(F)F`, the 50% effective concentration (EC50) in [1] was 303 µM. For the same compound, the MIC came to 22 µM against Escherichia coli, 15 µM in [2], 7.4 µM in the data set with Staphylococcus aureus [3] and 15 µM in the data set on Staphylococcus aureus [4]. For the same compound, the selectivity ratio in data set [5] was found to be 41; in [6], 20; in data set [7], 20; in data set [8], 14. Besides, the permeability entry in [12] is reported as “permeable”.
Regarding `CN1CCN(C(=O)C(CN)(Cc2ccc(C(C)(C)C)cc2)Cc2ccc(C(C)(C)C)cc2)CC1.O=C(O)C(F)(F)F.O=C(O)C(F)(F)F`, the EC50 in data set [1] worked out at 348 µM. For the same compound, the MIC against Pseudomonas aeruginosa was found to be 289 µM; with Escherichia coli, 15 µM; in data set [2] it was 7.2 µM; against Staphylococcus aureus [3], 15 µM; in the data set on Staphylococcus aureus [4] it was 15 µM. Also, the selectivity ratio in [5] amounted to 23; in data set [6] it was 48; in data set [7], 23; in [8], 23; in data set [9], 1.2.
Take `NCCNC(=O)C(CN)(Cc1ccc(C(F)(F)F)cc1)Cc1ccc(C(F)(F)F)cc1.O=C(O)C(F)(F)F.O=C(O)C(F)(F)F`: the EC50 in data set [1] worked out at 425 µM. Further, the MIC came to 52 µM with Escherichia coli, 15 µM in [2], 7.4 µM in the data set on Staphylococcus aureus [3] and 15 µM in the data set on Staphylococcus aureus [4]. Further, the selectivity ratio is 57 in data set [5], 28 in [6], 28 in [7] and 8 in data set [8].
`CN1CCN(C(=O)C(CN)(CCCc2ccccc2)CCCc2ccccc2)CC1`: the MIC (with Escherichia coli; in [2]; with Staphylococcus aureus [3]; with Staphylococcus aureus [4]) was 315 µM (≈ 128 µg/mL) throughout.
`CC(C)(C)c1ccc(CC(CN)(Cc2ccc(C(C)(C)C)cc2)C(=O)NCCN)cc1.O=C(O)C(F)(F)F.O=C(O)C(F)(F)F`: the EC50 in data set [1] is 18 µM. Besides, the MIC stood at 23 µM against Pseudomonas aeruginosa; 7.7 µM in the data set on Escherichia coli; 3.8 µM in data set [2]; 3.8 µM against Staphylococcus aureus [3]; 3.8 µM in the data set on Staphylococcus aureus [4]. Besides, the selectivity ratio in [5] came out at 4.7; in data set [6], 4.7; in data set [7] it was 4.7; in [8] it was 2.3; in data set [9], 0.8.
For `CN(C)CCNC(=O)C(CN)(Cc1ccc(C(F)(F)F)cc1)Cc1ccc(C(F)(F)F)cc1.O=C(O)C(F)(F)F.O=C(O)C(F)(F)F`, in [1], the EC50 stood at 468 µM. Moreover, the MIC in the data set with Escherichia coli is 50 µM; in data set [2], 21 µM; in the data set with Staphylococcus aureus [3], 7.1 µM; in the data set with Staphylococcus aureus [4], 14 µM. In addition, the selectivity ratio in [5] stood at 66; in data set [6] it was 22; in data set [7] it was 33; in data set [8], 9.4.
`CN(C)CCNC(=O)C(CN)(Cc1ccc(C(C)(C)C)cc1)Cc1ccc(C(C)(C)C)cc1.O=C(O)C(F)(F)F.O=C(O)C(F)(F)F`: in data set [1], the EC50 is 274 µM. Besides, the MIC is 74 µM in the data set on Pseudomonas aeruginosa; 7.4 µM in the data set with Escherichia coli; 3.7 µM in [2]; 7.4 µM in the data set on Staphylococcus aureus [3]; 7.4 µM in the data set on Staphylococcus aureus [4]. Also, the selectivity ratio was found to be 37 in [5]; 74 in data set [6]; 37 in data set [7]; 37 in data set [8]; 3.7 in data set [9].
Consider `CN(C)CCNC(=O)C(CN)(Cc1ccc2ccccc2c1)Cc1ccc2ccccc2c1.O=C(O)C(F)(F)F.O=C(O)C(F)(F)F`, for which the EC50 in data set [1] worked out at 117 µM. Moreover, the MIC with Pseudomonas aeruginosa was 300 µM; in the data set on Escherichia coli, 23 µM; in [2] it was 7.5 µM; against Staphylococcus aureus [3], 7.5 µM; against Staphylococcus aureus [4], 7.5 µM. The selectivity ratio was 16 in data set [5]; 16 in data set [6]; 16 in data set [7]; 5.1 in [8]; 0.4 in data set [9]. Also, the permeability result in [12] is listed as “permeable”.
As to `CN(C)CCN1CCN(C(=O)C(CN)(Cc2ccc(C(C)(C)C)cc2)Cc2ccc(C(C)(C)C)cc2)CC1.O=C(O)C(F)(F)F.O=C(O)C(F)(F)F`, the EC50 in [1] was found to be 337 µM. Further, the MIC turned out to be 255 µM with Pseudomonas aeruginosa; 13 µM against Escherichia coli; 13 µM in [2]; 13 µM in the data set on Staphylococcus aureus [3]; 13 µM against Staphylococcus aureus [4]. The selectivity ratio in [5] came out at 26; in [6] it was 26; in data set [7], 26; in data set [8], 26; in [9], 1.3.
Consider `CN(C)CCN1CCN(C(=O)C(CN)(CCCc2ccccc2)CCCc2ccccc2)CC1`, for which the MIC in the data set on Escherichia coli is 289 µM (≈ 134 µg/mL); in data set [2], 72 µM (≈ 33.5 µg/mL); against Staphylococcus aureus [3], 72 µM (≈ 33.5 µg/mL); in the data set on Staphylococcus aureus [4], 289 µM (≈ 134 µg/mL).
As for `CN1CCN(C(=O)C(CN)(Cc2ccc(C(F)(F)F)cc2)Cc2ccc(C(F)(F)F)cc2)CC1.O=C(O)C(F)(F)F.O=C(O)C(F)(F)F`, the EC50 in data set [1] stood at 525 µM. In addition, the MIC in the data set with Escherichia coli came out at 70 µM; in data set [2] it was 70 µM; against Staphylococcus aureus [3], 14 µM; in the data set on Staphylococcus aureus [4] it was 49 µM. In addition, the selectivity ratio in data set [5] is 38; in data set [6] it was 7.5; in [7], 11; in [8], 7.5.
Consider `CN(C)CCNC(=O)C(CN)(CCCc1ccccc1)CCCc1ccccc1.O=C(O)C(F)(F)F.O=C(O)C(F)(F)F`, for which the EC50 in data set [1] came out at 507 µM. The minimum inhibitory concentration (MIC) turned out to be 160 µM against Escherichia coli, 56 µM in [2], 56 µM in the data set on Staphylococcus aureus [3] and 56 µM against Staphylococcus aureus [4]. Moreover, the selectivity ratio is 9.1 in data set [5], 9.1 in data set [6], 9.1 in [7] and 3.2 in data set [8].
As for `NCCNC(=O)C(CN)(CCCc1ccccc1)CCCc1ccccc1.O=C(O)C(F)(F)F.O=C(O)C(F)(F)F`, the EC50 in data set [1] came to 1380 µM. Also, the MIC came out at 336 µM in the data set on Escherichia coli, 25 µM in data set [2], 59 µM in the data set with Staphylococcus aureus [3] and 71 µM in the data set on Staphylococcus aureus [4]. Besides, the selectivity ratio in [5] was 23; in [6] it was 55; in data set [7], 19; in data set [8], 4.1.
As to `CN(C)CCN1CCN(C(=O)C(CN)(Cc2ccc(C(F)(F)F)cc2)Cc2ccc(C(F)(F)F)cc2)CC1.O=C(O)C(F)(F)F.O=C(O)C(F)(F)F`, in data set [1], the EC50 is 1120 µM. For the same compound, the MIC against Escherichia coli worked out at 129 µM; in [2] it was 65 µM; against Staphylococcus aureus [3] it was 6.5 µM; in the data set with Staphylococcus aureus [4], 45 µM. In addition, the selectivity ratio in [5] is 172; in data set [6], 17; in data set [7], 25; in data set [8], 8.6.

The record behind these values is ChEMBL document CHEMBL1671817, “Synthesis of cationic antimicrobial β(2,2)-amino acid derivatives with potential for oral administration” (J Med Chem, 2011).
